# Reference: ChEMBL document CHEMBL4028873, “The Discovery of a Dual TTK Protein Kinase/CDC2-Like Kinase (CLK2) Inhibitor for the Treatment of Triple Negative Breast Cancer Initiated from a Phenotypic Screen” (J Med Chem, 2017)
# The source made the active and inactive calls. No cut-off for these calls is given here.
# Tests used:
# [1] = Mean residence time in rat at 2 mg/kg, iv; type: ADME, organism-based; details: in vivo
# [2] = target: T1, Phosphorylase b kinase gamma catalytic chain, skeletal muscle/heart isoform (Homo sapiens, UniProt Q16816); experiment: Inhibition of full length human GST-tagged PHKG1 expressed in baculovirus by Z'-LYTE assay
# Target sequence in this assay (Q16816 whole entry, canonical isoform): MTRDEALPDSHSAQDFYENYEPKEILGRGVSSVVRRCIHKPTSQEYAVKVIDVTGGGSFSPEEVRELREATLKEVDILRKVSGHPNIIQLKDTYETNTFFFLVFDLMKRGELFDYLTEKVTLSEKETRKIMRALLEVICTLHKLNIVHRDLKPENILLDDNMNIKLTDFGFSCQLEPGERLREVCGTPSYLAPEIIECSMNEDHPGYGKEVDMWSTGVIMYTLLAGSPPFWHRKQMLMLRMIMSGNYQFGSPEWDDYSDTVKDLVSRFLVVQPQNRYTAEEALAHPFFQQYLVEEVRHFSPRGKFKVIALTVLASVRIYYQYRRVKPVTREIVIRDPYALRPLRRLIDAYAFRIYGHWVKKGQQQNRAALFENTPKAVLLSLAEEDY
# [3] = target: Dual specificity tyrosine-phosphorylation-regulated kinase 1B (Homo sapiens, UniProt Q9Y463); experiment: Inhibition of full length human recombinant GST-tagged DYRK1B expressed in baculovirus by Z'-LYTE assay
# Chain of Dual specificity tyrosine-phosphorylation-regulated kinase 1B (Q9Y463 whole entry): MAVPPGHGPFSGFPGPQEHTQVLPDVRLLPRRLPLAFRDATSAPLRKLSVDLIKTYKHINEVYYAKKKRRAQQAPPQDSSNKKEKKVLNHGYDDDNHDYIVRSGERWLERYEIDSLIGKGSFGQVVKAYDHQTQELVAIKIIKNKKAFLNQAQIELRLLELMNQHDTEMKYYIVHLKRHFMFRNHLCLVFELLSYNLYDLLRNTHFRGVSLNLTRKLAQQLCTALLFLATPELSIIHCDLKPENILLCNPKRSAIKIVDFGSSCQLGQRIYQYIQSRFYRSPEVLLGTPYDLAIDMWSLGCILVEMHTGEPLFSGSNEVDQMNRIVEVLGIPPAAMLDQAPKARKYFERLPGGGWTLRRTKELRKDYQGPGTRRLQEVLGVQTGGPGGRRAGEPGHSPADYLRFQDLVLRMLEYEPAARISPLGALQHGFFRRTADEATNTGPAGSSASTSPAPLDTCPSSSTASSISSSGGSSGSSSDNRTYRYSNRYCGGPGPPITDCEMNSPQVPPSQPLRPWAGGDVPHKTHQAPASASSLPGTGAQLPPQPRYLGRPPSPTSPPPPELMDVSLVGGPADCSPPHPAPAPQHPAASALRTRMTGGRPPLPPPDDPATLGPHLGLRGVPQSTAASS
# [4] = target: T2, c-Jun N-terminal kinase, JNK (Homo sapiens, UniProt P45983+P53779+P45984); experiment: Inhibition of JNK1/JNK2/JNK3 in human HCT116 cell lysate after 1 hr by LC-MS/MS analysis relative to control
# [5] = target: T2, c-Jun N-terminal kinase, JNK; experiment: Binding affinity to JNK1/JNK2/JNK3 in human HCT116 cell lysate at 3 uM after 1 hr by LC-MS/MS analysis
# Method in brief: (§1)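 ActivX KiNative cellular kinase profiling. HCT-116 cells were grown in RPMI-1640 with 10% FBS and exposed to compound at 3 μM for 1 h, with DMSO-only controls. Cells were then washed with ice-cold PBS, scraped, pelleted and stored at −80 °C. Kinase binding was reported as percent occupancy relative to the untreated controls.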
# [6] = target: T1, Phosphorylase b kinase gamma catalytic chain, skeletal muscle/heart isoform; experiment: Binding affinity to PHKG1 in human HCT116 cells at 3 uM after 1 hr by LC-MS/MS analysis relative to control; type: cell-based; method in brief: as §1
# Target sequence in this assay (Q16816 whole entry, looked up, canonical isoform): as the sequence (Q16816 whole entry, canonical isoform) above
# MDA-MB-231 = experiment: Antiproliferative activity against human MDA-MB-231 cells after 3 days by CellTiter-Glo assay; type: functional, cell-based
# Method in brief: (§2)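 Cell lines kept in vendor-recommended growth media; 3-day compound exposure, then CellTiter-Glo luminescence read. Percent inhibition per concentration normalized to DMSO control, triplicate wells.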
# MDA-MB-468 = experiment: Antiproliferative activity against human MDA-MB-468 cells after 3 days by CellTiter-Glo assay; type: functional, cell-based; method in brief: as §2
# Mus musculus = experiment: Toxicity in SCID mouse xenografted with human CAL51 cells assessed as loss in body weight at 20 mg/kg, iv administered every 7 days for 16 days relative to control; type: organism-based; details: in vivo
# [7] = target: Voltage-gated inwardly rectifying potassium channel KCNH2 (Homo sapiens, UniProt Q12809); experiment: Inhibition of human ERG
# Chain of Voltage-gated inwardly rectifying potassium channel KCNH2 (Q12809 whole entry): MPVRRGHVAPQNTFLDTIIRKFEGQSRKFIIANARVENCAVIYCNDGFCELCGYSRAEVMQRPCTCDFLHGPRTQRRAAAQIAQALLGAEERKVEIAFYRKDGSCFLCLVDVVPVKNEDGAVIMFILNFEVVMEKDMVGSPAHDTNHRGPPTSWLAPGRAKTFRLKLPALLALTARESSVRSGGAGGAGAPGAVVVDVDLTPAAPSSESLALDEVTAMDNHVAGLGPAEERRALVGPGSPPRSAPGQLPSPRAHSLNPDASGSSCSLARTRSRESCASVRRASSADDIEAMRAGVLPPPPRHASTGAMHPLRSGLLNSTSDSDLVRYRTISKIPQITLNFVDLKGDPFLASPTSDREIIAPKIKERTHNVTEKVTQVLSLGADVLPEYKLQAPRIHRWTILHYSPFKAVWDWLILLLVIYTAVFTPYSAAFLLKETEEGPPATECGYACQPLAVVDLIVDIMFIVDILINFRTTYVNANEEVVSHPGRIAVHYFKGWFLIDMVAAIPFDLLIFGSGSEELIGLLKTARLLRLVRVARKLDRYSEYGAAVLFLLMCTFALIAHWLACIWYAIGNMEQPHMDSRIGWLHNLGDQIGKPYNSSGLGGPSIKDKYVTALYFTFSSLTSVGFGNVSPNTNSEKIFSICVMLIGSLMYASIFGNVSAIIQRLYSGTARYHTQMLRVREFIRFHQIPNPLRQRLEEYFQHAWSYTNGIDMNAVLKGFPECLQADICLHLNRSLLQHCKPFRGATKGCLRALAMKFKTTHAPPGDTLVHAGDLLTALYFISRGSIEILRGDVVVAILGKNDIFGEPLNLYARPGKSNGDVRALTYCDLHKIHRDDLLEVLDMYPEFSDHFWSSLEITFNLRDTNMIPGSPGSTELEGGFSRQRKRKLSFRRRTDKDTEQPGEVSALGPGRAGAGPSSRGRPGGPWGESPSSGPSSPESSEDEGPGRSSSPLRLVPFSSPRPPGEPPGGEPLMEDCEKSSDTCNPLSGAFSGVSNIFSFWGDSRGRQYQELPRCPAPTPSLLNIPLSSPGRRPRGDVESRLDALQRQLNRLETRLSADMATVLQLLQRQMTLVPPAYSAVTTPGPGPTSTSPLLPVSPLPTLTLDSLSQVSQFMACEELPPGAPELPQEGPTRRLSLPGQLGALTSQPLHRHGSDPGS
# [8] = target: Dual specificity protein kinase CLK2 (Homo sapiens) (UniProt P49760); details: 3 uM
# Chain of Dual specificity protein kinase CLK2 (Homo sapiens) (P49760 whole entry, looked up): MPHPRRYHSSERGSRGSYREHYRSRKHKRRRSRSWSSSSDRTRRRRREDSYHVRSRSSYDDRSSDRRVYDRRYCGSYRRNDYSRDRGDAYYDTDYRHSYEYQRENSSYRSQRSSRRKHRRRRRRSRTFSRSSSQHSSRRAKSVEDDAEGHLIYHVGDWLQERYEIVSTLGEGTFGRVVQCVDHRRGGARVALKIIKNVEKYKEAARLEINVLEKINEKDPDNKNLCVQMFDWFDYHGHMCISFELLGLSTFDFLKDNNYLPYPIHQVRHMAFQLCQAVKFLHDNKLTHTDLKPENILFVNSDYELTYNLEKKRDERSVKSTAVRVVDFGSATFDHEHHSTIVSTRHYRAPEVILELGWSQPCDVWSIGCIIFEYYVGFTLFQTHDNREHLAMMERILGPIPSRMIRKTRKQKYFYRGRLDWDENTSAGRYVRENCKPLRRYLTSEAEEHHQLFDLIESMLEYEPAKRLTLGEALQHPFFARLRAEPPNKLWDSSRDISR
smiles,measurement,setting,value
CNC(=O)c1ccc(Nc2nc(OC3CCCC3)c3c(-c4ccc5nc(C)oc5c4)c[nH]c3n2)c(OC)c1,MRT,[1],4.1 h
same,IC50,[2],136 nM
same,IC50,[3],157 nM
same,IC50,[4],680 nM
same,Activity,[5],> 75%
same,Activity,[6],26%
same,Activity,MDA-MB-231,Active
same,Activity,MDA-MB-468,Active
same,Activity,Mus musculus,Non-Toxic
same,IC50,[7],> 33000 nM
same,inhibition,[8],> 80%
